Source: ChEMBL document CHEMBL1140249, “Inhibitors of the inducible microsomal prostaglandin E2 synthase (mPGES-1) derived from MK-886” (Bioorg Med Chem Lett, 2005)

Target: T1, Thromboxane-A synthase (Homo sapiens, UniProt P24557)
T1 sequence (P24557 whole entry): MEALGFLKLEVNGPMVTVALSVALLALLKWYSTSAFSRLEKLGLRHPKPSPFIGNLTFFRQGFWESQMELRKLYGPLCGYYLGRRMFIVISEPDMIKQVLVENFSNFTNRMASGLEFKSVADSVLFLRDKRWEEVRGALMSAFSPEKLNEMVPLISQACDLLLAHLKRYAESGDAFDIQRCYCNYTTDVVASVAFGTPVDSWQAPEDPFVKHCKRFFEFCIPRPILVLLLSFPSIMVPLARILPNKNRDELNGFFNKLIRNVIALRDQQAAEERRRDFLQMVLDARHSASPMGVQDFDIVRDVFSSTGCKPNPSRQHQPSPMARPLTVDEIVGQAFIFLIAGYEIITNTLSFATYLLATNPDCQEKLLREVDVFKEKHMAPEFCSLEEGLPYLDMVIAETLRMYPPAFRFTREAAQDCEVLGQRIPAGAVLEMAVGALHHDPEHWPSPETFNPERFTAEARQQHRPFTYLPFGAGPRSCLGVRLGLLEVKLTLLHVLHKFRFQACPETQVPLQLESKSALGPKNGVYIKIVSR
Assay: In vitro inhibition against human Thromboxane synthase

| IC50 [nM] | Compound |
| --- | --- |
| 950 | Cc1ccccc1-c1ccc(-c2ccc3c(c2)c(C)c(CC(C)(C)C(=O)O)n3Cc2ccc(Cl)cc2)cc1F |
| 1400 | Cc1c(CC(C)(C)C(=O)O)n(Cc2ccc(Cl)cc2)c2ccc(-c3ccc(-c4ccccc4)c(F)c3)cc12 |

Target: Prostaglandin E synthase (Homo sapiens, UniProt O14684)
Assay: Inhibitory concentration against human prostaglandin E2 synthase (mPGES-1)
Procedure, shortened: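 Microsomes from CHO cells expressing recombinant human mPGES-1, 5–10 lg protein/mL, preincubated with inhibitor 15 min. Reaction started with 1 µM PGH₂ and run 0.5 min, then stopped with 0.1 N HCl plus stannous chloride. PGE₂ measured by EIA. IC₅₀ from eight-point titrations.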

Chain of Prostaglandin E synthase (O14684 whole entry, looked up): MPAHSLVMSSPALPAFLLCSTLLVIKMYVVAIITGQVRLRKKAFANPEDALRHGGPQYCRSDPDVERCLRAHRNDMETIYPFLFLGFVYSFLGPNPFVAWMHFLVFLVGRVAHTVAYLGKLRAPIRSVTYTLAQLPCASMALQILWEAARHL

| Compound | IC50 [nM] |
| --- | --- |
| CC(C)c1ccc2c(c1)c(-c1ccccc1)c(CC(C)(C)C(=O)O)n2Cc1ccc(Cl)cc1 | 6400 |
| CC(C)c1ccc2[nH]c(CC(C)(C)C(=O)O)c(SC(C)(C)C)c2c1 | > 10000 |
| Cc1c(CC(C)(C)C(=O)O)n(Cc2ccc(Cl)cc2)c2ccc(-c3cccc(-c4ccccc4)c3)cc12 | 160 |
| CC(C)c1ccc2c(c1)c(SC(C)(C)C)c(CC(C)(C)C(=O)ON)n2Cc1ccc(Cl)cc1 | > 10000 |
| CC(C)c1ccc2c(c1)c(C(=O)CC(C)(C)C)c(CC(C)(C)C(=O)O)n2Cc1ccc(Cl)cc1 | 250 |
| Cc1c(CC(C)(C)C(=O)O)n(Cc2ccc(Cl)cc2)c2ccc(-c3ccc(-c4cnccn4)c(F)c3)cc12 | 32 |
| Cc1c(CC(C)(C)C(=O)O)n(Cc2ccc(Cl)cc2)c2ccc(-c3ccccc3)cc12 | 600 |
| Cc1c(CC(C)(C)C(=O)O)n(Cc2ccc(Cl)cc2)c2ccc(C(C)(C)C)cc12 | 330 |
| CC(C)c1ccc2c(c1)c(Oc1ccccc1)c(CC(C)(C)C(=O)O)n2Cc1ccc(Cl)cc1 | 650 |
| Cc1ccc(-c2ccc(-c3ccc4c(c3)c(C)c(CC(C)(C)C(=O)O)n4Cc3ccc(Cl)cc3)cc2F)cc1 | 31 |
| Cc1cccc(-c2ccc(-c3ccc4c(c3)c(C)c(CC(C)(C)C(=O)O)n4Cc3ccc(Cl)cc3)cc2F)c1 | 33 |
| CC(C)c1ccc2c(c1)c(Cc1ccc(C(C)(C)C)cc1)c(CC(C)(C)C(=O)O)n2Cc1ccc(Cl)cc1 | 290 |
| Cc1c(CC(C)(C)C(=O)O)n(Cc2ccc(Cl)cc2)c2ccc(F)cc12 | 2600 |
| Cc1c(CC(C)(C)C(=O)O)n(Cc2ccc(Cl)cc2)c2ccc(-c3ccc(-c4ccccc4)c(Cl)c3)cc12 | 22 |
| Cc1c(CC(C)(C)C(=O)O)n(Cc2ccc(Cl)cc2)c2ccc(C(C)C)cc12 | 1100 |
| CC(=O)c1ccccc1-c1ccc(-c2ccc3c(c2)c(C)c(CC(C)(C)C(=O)O)n3Cc2ccc(Cl)cc2)cc1F | 6 |
| COc1ccccc1-c1ccc(-c2ccc3c(c2)c(C)c(CC(C)(C)C(=O)O)n3Cc2ccc(Cl)cc2)cc1F | 5 |
| CC(C)c1ccc2c(c1)c(C(=O)CSC(C)(C)C)c(CC(C)(C)C(=O)O)n2Cc1ccc(Cl)cc1 | 260 |

Second part, the molecule after the results:

| IC50 [nM] | Compound |
| --- | --- |
| 7200 | COC(=O)C(C)(C)Cc1c(SC(C)(C)C)c2cc(C(C)C)ccc2n1Cc1ccc(Cl)cc1 |
| 4300 | Cc1c(CC(C)(C)C(=O)O)n(Cc2ccc(Cl)cc2)c2c(C(C)C)cccc12 |
| > 10000 | CC(C)c1ccc2c(c1)c(SC(C)(C)C)c(CC(C)(C)C(=O)O)n2C |
| 12 | Cc1c(CC(C)(C)C(=O)O)n(Cc2ccc(Cl)cc2)c2ccc(-c3ccc(-c4cccnc4)c(F)c3)cc12 |
| 8 | Cc1c(CC(C)(C)C(=O)O)n(Cc2ccc(Cl)cc2)c2ccc(-c3ccc(-c4ccccc4F)c(F)c3)cc12 |
| 3200 | Cc1c(CC(C)(C)C(=O)O)n(Cc2ccc(Cl)cc2)c2ccccc12 |

Target: T2, Arachidonate 5-lipoxygenase-activating protein (Homo sapiens, UniProt P20292)
T2 sequence (P20292 whole entry): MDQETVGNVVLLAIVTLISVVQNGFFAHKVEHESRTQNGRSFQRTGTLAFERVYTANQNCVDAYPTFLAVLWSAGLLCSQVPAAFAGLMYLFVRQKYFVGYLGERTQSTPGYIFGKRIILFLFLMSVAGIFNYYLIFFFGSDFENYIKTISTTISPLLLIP
Assay: In vitro binding affinity against FLAP (5-Lipoxygenase activation protein)

| IC50 [nM] | Compound |
| --- | --- |
| > 1000 | Cc1ccccc1-c1ccc(-c2ccc3c(c2)c(C)c(CC(C)(C)C(=O)O)n3Cc2ccc(Cl)cc2)cc1F |
| > 1000 | Cc1c(CC(C)(C)C(=O)O)n(Cc2ccc(Cl)cc2)c2ccc(-c3ccc(-c4ccccc4)c(F)c3)cc12 |
